From ChEMBL document CHEMBL3414559, “Novel C-4 heteroaryl 13-cis-retinamide Mnk/AR degrading agents inhibit cell proliferation and migration and induce apoptosis in human breast and prostate cancer cells and suppress growth of MDA-MB-231 human breast and CWR22Rv1 human prostate tumor xenografts in mice” (J Med Chem, 2015)

Tests used:
Format in all cases: functional
MDA-MB-231 [1] = assay: Antitumor activity against human MDA-MB-231 cells xenografted in SCID mouse assessed as inhibition of tumor growth at 20 mg/kg, ip dosed once daily for 5 days per week for 28 days; conditions: MDA-MB-231, ip, in the assay text read “athymic nude mouse” for “SCID mouse”, route intraperitoneal, read-out: TGI
Summary of the method: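 Athymic nude female mice with subcutaneous MDA-MB-231 tumors (10 × 10⁶ cells; ~100 mm³ at randomization, n = 6/group) dosed ip once daily, 5 days/week for 28 days, in 40% β-cyclodextrin/ddH₂O; vehicle controls. %T/C computed as median tumor volume treated vs control at day 28 × 100. Body weight monitored.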

MCF7 = assay: Growth inhibition of human MCF7 cells at 10 uM by MTT assay; conditions: read-out: GI
MDA-MB-231 [2] = assay: Growth inhibition of human MDA-MB-231 cells at 10 uM by MTT assay; conditions: read-out: GI
MDA-MB-468 = assay: Growth inhibition of human MDA-MB-468 cells at 10 uM by MTT assay; conditions: read-out: GI
[3] = Growth inhibition of human SKBR3 cells at 10 uM by MTT assay; conditions: SK-BR-3, read-out: GI

SMILES	inhibition in vivo at 20 mg/kg (MDA-MB-231 [1])	inhibition of growth at 10 µM (MCF7)	inhibition of growth at 10 µM (MDA-MB-231 [2])	inhibition of growth at 10 µM (MDA-MB-468)	inhibition of growth at 10 µM [3]
CC1=C(/C=C/C(C)=C/C=C/C(C)=C/C(=O)Nc2ccc(F)cc2)C(C)(C)CCC1n1ccnc1 (stereo not drawn)	97%	–	–	–	–
COc1cccc(C2=CCC(C)(C)C(/C=C/C(C)=C/C=C/C(C)=C\C(=O)NCCc3ccc(O)cc3)=C2C)c1	–	≥ 40%	≥ 40%	≥ 40%	≥ 40%
COc1cccc(C2=CCC(C)(C)C(/C=C/C(C)=C/C=C/C(C)=C\C(=O)NCc3ccc(O)cc3)=C2C)c1	–	≥ 40%	≥ 40%	≥ 40%	≥ 40%
CC1=C(/C=C/C(C)=C/C=C/C(C)=C\C(=O)NCc2ccc(O)cc2)C(C)(C)CC=C1c1cccnc1	–	≥ 40%	≥ 40%	≥ 40%	≥ 40%
